System: not listed separately
Test: Cytotoxicity against rat RBL2H3 cells by MTT assay
Type: cell-based
Parameters: concentration or dose not given beside the values
Settings: rbl-2h3
In short: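 RBL2H3 cells (α-MEM) or PC12 cells (D-MEM), both with 10% FBS, treated at a single dose in 0.1% DMSO; 0.1% DMSO control; 37 °C, 5% CO2. MTT (5 mg/mL) added 4 h before the end, then SDS/DMF lysis buffer (pH 7.2) for 6 h; absorbance read at 570 nm. Cytotoxicity % calculated from background-corrected OD versus control.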

SMILES	Activity
COC(=O)C(Cc1ccccc1)NC(=O)[C@]12CC[C@@H](C)[C@H](C)[C@H]1C1=CC[C@@H]3[C@@]4(C)Cc5c([nH]c6ccc(Cl)cc56)C(C)(C)[C@@H]4CC[C@@]3(C)[C@]1(C)CC2 (stereo not given in full)	1.6%
C[C@H]1[C@H](C)CC[C@]2(C(=O)O)CC[C@]3(C)C(=CC[C@@H]4[C@@]5(C)CC[C@H](O)C(C)(C)[C@@H]5CC[C@]43C)[C@H]12 [URSOLIC ACID]	10%
CCOC(=O)CNC(=O)[C@]12CC[C@@H](C)[C@H](C)[C@H]1C1=CC[C@@H]3[C@@]4(C)Cc5c([nH]c6ccc(Br)cc56)C(C)(C)[C@@H]4CC[C@@]3(C)[C@]1(C)CC2	1.7%
C[C@H]1[C@H](C)CC[C@]2(C(=O)O)CC[C@]3(C)C(=CC[C@@H]4[C@@]5(C)Cc6cnn(-c7ccc(F)cc7)c6C(C)(C)[C@@H]5CC[C@]43C)[C@H]12	1.5%
COC(=O)C(CC(C)C)NC(=O)[C@]12CC[C@@H](C)[C@H](C)[C@H]1C1=CC[C@@H]3[C@@]4(C)CCC(=O)C(C)(C)[C@@H]4CC[C@@]3(C)[C@]1(C)CC2 (stereo not given in full)	2.6%
COC(=O)C(Cc1ccccc1)NC(=O)[C@]12CC[C@@H](C)[C@H](C)[C@H]1C1=CC[C@@H]3[C@@]4(C)CC[C@H](OC(C)=O)C(C)(C)[C@@H]4CC[C@@]3(C)[C@]1(C)CC2 (stereo not given in full)	12.4%
CCOC(=O)CNC(=O)[C@]12CC[C@@H](C)[C@H](C)[C@H]1C1=CC[C@@H]3[C@@]4(C)Cc5cncnc5C(C)(C)[C@@H]4CC[C@@]3(C)[C@]1(C)CC2	1.9%
COC(=O)C(CC(C)C)NC(=O)[C@]12CC[C@@H](C)[C@H](C)[C@H]1C1=CC[C@@H]3[C@@]4(C)Cc5cncnc5C(C)(C)[C@@H]4CC[C@@]3(C)[C@]1(C)CC2 (stereo not given in full)	10.3%
C[C@H]1[C@H](C)CC[C@]2(C(=O)NC3CCN(Cc4ccccc4)CC3)CC[C@]3(C)C(=CC[C@@H]4[C@@]5(C)Cc6nc7ccccc7nc6C(C)(C)[C@@H]5CC[C@]43C)[C@H]12	51.1%
CCOC(=O)CNC(=O)[C@]12CC[C@@H](C)[C@H](C)[C@H]1C1=CC[C@@H]3[C@@]4(C)Cc5cn[nH]c5C(C)(C)[C@@H]4CC[C@@]3(C)[C@]1(C)CC2	0.4%
COC(=O)C(Cc1ccccc1)NC(=O)[C@]12CC[C@@H](C)[C@H](C)[C@H]1C1=CC[C@@H]3[C@@]4(C)Cc5nc6ccccc6nc5C(C)(C)[C@@H]4CC[C@@]3(C)[C@]1(C)CC2 (stereo not given in full)	12.4%
CCOC(=O)CNC(=O)[C@]12CC[C@@H](C)[C@H](C)[C@H]1C1=CC[C@@H]3[C@@]4(C)Cc5cnoc5C(C)(C)[C@@H]4CC[C@@]3(C)[C@]1(C)CC2	11.1%
COC(=O)C(Cc1ccccc1)NC(=O)[C@]12CC[C@@H](C)[C@H](C)[C@H]1C1=CC[C@@H]3[C@@]4(C)CCC(=O)C(C)(C)[C@@H]4CC[C@@]3(C)[C@]1(C)CC2 (stereo not given in full)	1.1%
CCOC(=O)CNC(=O)[C@]12CC[C@@H](C)[C@H](C)[C@H]1C1=CC[C@@H]3[C@@]4(C)CC[C@H](OC(C)=O)C(C)(C)[C@@H]4CC[C@@]3(C)[C@]1(C)CC2	1.6%
COC(=O)C(CC(C)C)NC(=O)[C@]12CC[C@@H](C)[C@H](C)[C@H]1C1=CC[C@@H]3[C@@]4(C)C=C(C#N)C(=O)C(C)(C)[C@@H]4CC[C@@]3(C)[C@]1(C)CC2 (stereo not given in full)	58.1%
COC(=O)C(CC(C)C)NC(=O)[C@]12CC[C@@H](C)[C@H](C)[C@H]1C1=CC[C@@H]3[C@@]4(C)Cc5cnn(-c6ccccc6)c5C(C)(C)[C@@H]4CC[C@@]3(C)[C@]1(C)CC2 (stereo not given in full)	1.8%
COC(=O)C(Cc1ccccc1)NC(=O)[C@]12CC[C@@H](C)[C@H](C)[C@H]1C1=CC[C@@H]3[C@@]4(C)Cc5cnoc5C(C)(C)[C@@H]4CC[C@@]3(C)[C@]1(C)CC2 (stereo not given in full)	0.8%

SMILES	Activity
COC(=O)C(CC(C)C)NC(=O)[C@]12CC[C@@H](C)[C@H](C)[C@H]1C1=CC[C@@H]3[C@@]4(C)Cc5cnn(-c6ccc(F)cc6)c5C(C)(C)[C@@H]4CC[C@@]3(C)[C@]1(C)CC2 (stereo not given in full)	1%
CCOC(=O)CNC(=O)[C@]12CC[C@@H](C)[C@H](C)[C@H]1C1=CC[C@@H]3[C@@]4(C)Cc5nc6cc(Cl)c(Cl)cc6nc5C(C)(C)[C@@H]4CC[C@@]3(C)[C@]1(C)CC2	2%
COC(=O)C(Cc1ccccc1)NC(=O)[C@]12CC[C@@H](C)[C@H](C)[C@H]1C1=CC[C@@H]3[C@@]4(C)Cc5cn[nH]c5C(C)(C)[C@@H]4CC[C@@]3(C)[C@]1(C)CC2 (stereo not given in full)	1.9%
C[C@H]1[C@H](C)CC[C@]2(C(=O)NCCN3CCCCC3)CC[C@]3(C)C(=CC[C@@H]4[C@@]5(C)Cc6nc7ccccc7nc6C(C)(C)[C@@H]5CC[C@]43C)[C@H]12	52.1%
C[C@H]1[C@H](C)CC[C@]2(C(=O)O)CC[C@]3(C)C(=CC[C@@H]4[C@@]5(C)Cc6c([nH]c7ccc(Br)cc67)C(C)(C)[C@@H]5CC[C@]43C)[C@H]12	3.7%
COC(=O)C(Cc1ccccc1)NC(=O)[C@]12CC[C@@H](C)[C@H](C)[C@H]1C1=CC[C@@H]3[C@@]4(C)Cc5cnn(-c6ccc(F)cc6)c5C(C)(C)[C@@H]4CC[C@@]3(C)[C@]1(C)CC2 (stereo not given in full)	2%
COC(=O)C(CC(C)C)NC(=O)[C@]12CC[C@@H](C)[C@H](C)[C@H]1C1=CC[C@@H]3[C@@]4(C)Cc5c([nH]c6ccc(Br)cc56)C(C)(C)[C@@H]4CC[C@@]3(C)[C@]1(C)CC2 (stereo not given in full)	3%
COC(=O)C(Cc1ccccc1)NC(=O)[C@]12CC[C@@H](C)[C@H](C)[C@H]1C1=CC[C@@H]3[C@@]4(C)C=C(C#N)C(=O)C(C)(C)[C@@H]4CC[C@@]3(C)[C@]1(C)CC2 (stereo not given in full)	5.4%
COC(=O)C(CC(C)C)NC(=O)[C@]12CC[C@@H](C)[C@H](C)[C@H]1C1=CC[C@@H]3[C@@]4(C)Cc5nc6ccccc6nc5C(C)(C)[C@@H]4CC[C@@]3(C)[C@]1(C)CC2 (stereo not given in full)	0.5%
COC(=O)C(CC(C)C)NC(=O)[C@]12CC[C@@H](C)[C@H](C)[C@H]1C1=CC[C@@H]3[C@@]4(C)Cc5cnoc5C(C)(C)[C@@H]4CC[C@@]3(C)[C@]1(C)CC2 (stereo not given in full)	17.7%
C[C@H]1[C@H](C)CC[C@]2(C(=O)NCCCN3CCOCC3)CC[C@]3(C)C(=CC[C@@H]4[C@@]5(C)Cc6nc7ccccc7nc6C(C)(C)[C@@H]5CC[C@]43C)[C@H]12	31.3%
C[C@H]1[C@H](C)CC[C@]2(C(=O)O)CC[C@]3(C)C(=CC[C@@H]4[C@@]5(C)C=C(C#N)C(=O)C(C)(C)[C@@H]5CC[C@]43C)[C@H]12	4.3%
COC(=O)C(Cc1ccccc1)NC(=O)[C@]12CC[C@@H](C)[C@H](C)[C@H]1C1=CC[C@@H]3[C@@]4(C)Cc5c([nH]c6ccc(Br)cc56)C(C)(C)[C@@H]4CC[C@@]3(C)[C@]1(C)CC2 (stereo not given in full)	16%
COC(=O)C(CC(C)C)NC(=O)[C@]12CC[C@@H](C)[C@H](C)[C@H]1C1=CC[C@@H]3[C@@]4(C)Cc5nc6cc(Cl)c(Cl)cc6nc5C(C)(C)[C@@H]4CC[C@@]3(C)[C@]1(C)CC2 (stereo not given in full)	0.7%
C[C@H]1[C@H](C)CC[C@]2(C(=O)O)CC[C@]3(C)C(=CC[C@@H]4[C@@]5(C)Cc6cnn(-c7ccccc7)c6C(C)(C)[C@@H]5CC[C@]43C)[C@H]12	2.4%
C[C@H]1[C@H](C)CC[C@]2(C(=O)O)CC[C@]3(C)C(=CC[C@@H]4[C@@]5(C)Cc6c([nH]c7ccc(Cl)cc67)C(C)(C)[C@@H]5CC[C@]43C)[C@H]12	2.9%
CSCC[C@@H](NC(=O)[C@]12CC[C@@H](C)[C@H](C)[C@H]1C1=CC[C@@H]3[C@@]4(C)Cc5nc6ccccc6nc5C(C)(C)[C@@H]4CC[C@@]3(C)[C@]1(C)CC2)C(=O)O	6.2%

Target: T1, Tryptophan 5-hydroxylase 1 (Rattus norvegicus, UniProt P09810)
T1 sequence (P09810 whole entry): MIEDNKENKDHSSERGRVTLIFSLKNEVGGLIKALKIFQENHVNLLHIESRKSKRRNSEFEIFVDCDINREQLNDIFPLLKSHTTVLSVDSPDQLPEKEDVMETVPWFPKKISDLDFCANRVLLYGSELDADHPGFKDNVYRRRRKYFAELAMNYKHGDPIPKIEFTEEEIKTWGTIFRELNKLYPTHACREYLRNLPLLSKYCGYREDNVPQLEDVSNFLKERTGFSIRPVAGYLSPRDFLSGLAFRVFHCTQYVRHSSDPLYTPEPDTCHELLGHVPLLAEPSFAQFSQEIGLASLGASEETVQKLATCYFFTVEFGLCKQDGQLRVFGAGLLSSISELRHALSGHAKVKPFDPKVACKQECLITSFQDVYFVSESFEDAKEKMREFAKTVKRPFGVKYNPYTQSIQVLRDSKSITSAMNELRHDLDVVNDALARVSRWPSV
Settings: not given

IC50	SMILES
0.4 µM	Nc1nc(OC(c2ccc(-c3cccc(F)c3)cc2)C(F)(F)F)cc(-c2ccc(C[C@H](N)C(=O)O)cc2)n1 (stereo not given in full)

From ChEMBL document CHEMBL3286111, “Tryptophan hydroxylase 1 (Tph-1)-targeted bone anabolic agents for osteoporosis” (J Med Chem, 2014)
